Assay results reported in ChEMBL document CHEMBL4422636, “Investigation of the structural requirements for N-methyl-D-aspartate receptor positive and negative allosteric modulators based on 2-naphthoic acid” (Eur J Med Chem, 2019).
Active and inactive are the calls of the source. The rule behind the calls is not given here.

Key:
[1] = biological target: T1, Ionotropic glutamate receptor NMDA 1/2D (Rattus norvegicus, UniProt P35439+Q62645); assay: Negative allosteric modulation of rat GluN1/GluN2D expressed in Xenopus laevis oocytes assessed as inhibition of L-glutamate/glycine-induced current response at holding potential -60 mV by two-electrode voltage clamp method; format: cell-based
In short: (§1)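 Oocytes injected with GluN1a plus GluN2A, 2B, 2C or 2D RNA (1:1–3 molar, 15–30 ng total) and kept in ND-96 at 17°C for 1–5 days. TEVC at −60 mV in HEPES-buffered NaCl/KCl/BaCl2 saline, pH 7.4. […] Curves were fitted to give EC50/IC50 and maximal potentiation or inhibition, mean ± s.e.m.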

[2] = biological target: Glutamate receptor ionotropic, NMDA 2A (Rattus norvegicus) (UniProt Q00959); assay: Allosteric modulation of rat GluN2A expressed in Xenopus laevis oocytes assessed as L-glutamate/glycine-induced current response at 100 uM at holding potential -60 mV by two-electrode voltage clamp method relative to L-glutamate/glycine; format: cell-based
In short: (§2)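 GluN1a with one GluN2 subunit; RNAs mixed 1:1–3 molar, 15–30 ng total injected into Xenopus oocytes, which were held in ND-96 at 17°C for 1–5 days. TEVC at −60 mV in 116 mM NaCl, 2 mM KCl, 0.3 mM BaCl2, 5 mM HEPES, pH 7.4. […] Reported as % of agonist-alone response, mean ± s.e.m., n≥4.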

[3] = Solubility of the compound at 100 uM; format: physicochemical
In short: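 Compounds were inspected for visible precipitation at the concentrations used in the oocyte assays.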

[4] = biological target: T2, Glutamate NMDA receptor; Grin1/Grin2b (Rattus norvegicus, UniProt P35439+Q00960); assay: Negative allosteric modulation of rat GluN1/GluN2B expressed in Xenopus laevis oocytes assessed as inhibition of L-glutamate/glycine-induced current response at holding potential -60 mV by two-electrode voltage clamp method; format: cell-based; in short: as §1
[5] = biological target: Glutamate receptor ionotropic, NMDA 2D (Rattus norvegicus) (UniProt Q62645); assay: Allosteric modulation of rat GluN2D expressed in Xenopus laevis oocytes assessed as L-glutamate/glycine-induced current response at 100 uM at holding potential -60 mV by two-electrode voltage clamp method relative to L-glutamate/glycine; format: cell-based; in short: as §2
[6] = biological target: Glutamate NMDA receptor; Grin1/Grin2b (Rattus norvegicus) (UniProt P35439+Q00960); assay: Negative allosteric modulation of rat GluN1/GluN2B expressed in Xenopus laevis oocytes assessed as inhibition of L-glutamate/glycine-induced current response at holding potential -60 mV by two-electrode voltage clamp method relative to untreated control; format: cell-based; design: concentration or dose not given beside the values; in short: as §1
[7] = biological target: Glutamate NMDA receptor; Grin1/Grin2c (Rattus norvegicus) (UniProt P35439+Q00961); assay: Negative allosteric modulation of rat GluN1/GluN2C expressed in Xenopus laevis oocytes assessed as inhibition of L-glutamate/glycine-induced current response at holding potential -60 mV by two-electrode voltage clamp method relative to untreated control; format: cell-based; design: concentration or dose not given beside the values; in short: as §1
[8] = biological target: Glutamate NMDA receptor; Grin1/Grin2a (Rattus norvegicus) (UniProt P35439+Q00959); assay: Negative allosteric modulation of rat GluN1/GluN2A expressed in Xenopus laevis oocytes assessed as inhibition of L-glutamate/glycine-induced current response at holding potential -60 mV by two-electrode voltage clamp method relative to untreated control; format: cell-based; design: concentration or dose not given beside the values; in short: as §1
[9] = biological target: T3, Glutamate NMDA receptor; Grin1/Grin2a (Rattus norvegicus, UniProt P35439+Q00959); assay: Negative allosteric modulation of rat GluN1/GluN2A expressed in Xenopus laevis oocytes assessed as inhibition of L-glutamate/glycine-induced current response at holding potential -60 mV by two-electrode voltage clamp method; format: cell-based; in short: as §1
[10] = biological target: Glutamate receptor ionotropic, NMDA 2B (Rattus norvegicus) (UniProt Q00960); assay: Allosteric modulation of rat GluN2B expressed in Xenopus laevis oocytes assessed as L-glutamate/glycine-induced current response at 100 uM at holding potential -60 mV by two-electrode voltage clamp method relative to L-glutamate/glycine; format: cell-based; in short: as §2
[11] = biological target: Glutamate receptor ionotropic, NMDA 2C (Rattus norvegicus) (UniProt Q00961); assay: Allosteric modulation of rat GluN2C expressed in Xenopus laevis oocytes assessed as L-glutamate/glycine-induced current response at 100 uM at holding potential -60 mV by two-electrode voltage clamp method relative to L-glutamate/glycine; format: cell-based; in short: as §2
[12] = biological target: T4, Glutamate NMDA receptor; Grin1/Grin2c (Rattus norvegicus, UniProt P35439+Q00961); assay: Negative allosteric modulation of rat GluN1/GluN2C expressed in Xenopus laevis oocytes assessed as inhibition of L-glutamate/glycine-induced current response at holding potential -60 mV by two-electrode voltage clamp method; format: cell-based; in short: as §1
[13] = biological target: Ionotropic glutamate receptor NMDA 1/2D (Rattus norvegicus) (UniProt P35439+Q62645); assay: Negative allosteric modulation of rat GluN1/GluN2D expressed in Xenopus laevis oocytes assessed as inhibition of L-glutamate/glycine-induced current response at holding potential -60 mV by two-electrode voltage clamp method relative to untreated control; format: cell-based; design: concentration or dose not given beside the values; in short: as §1
[14] = biological target: Glutamate receptor ionotropic, NMDA 2A (Rattus norvegicus) (UniProt Q00959); assay: Agonist activity at rat GluN2A expressed in Xenopus laevis oocytes assessed effect on current response at holding potential -60 mV by two-electrode voltage clamp method relative to L-glutamate/glycine; format: cell-based; in short: as §2
[15] = biological target: Glutamate receptor ionotropic, NMDA 2D (Rattus norvegicus) (UniProt Q62645); assay: Agonist activity at rat GluN2D expressed in Xenopus laevis oocytes assessed as effect on current response at holding potential -60 mV by two-electrode voltage clamp method relative to L-glutamate/glycine; format: cell-based; in short: as §2
[16] = biological target: Glutamate receptor ionotropic, NMDA 2C (Rattus norvegicus) (UniProt Q00961); assay: Agonist activity at rat GluN2C expressed in Xenopus laevis oocytes assessed effect on current response at holding potential -60 mV by two-electrode voltage clamp method relative to L-glutamate/glycine; format: cell-based; in short: as §2
[17] = biological target: Glutamate receptor ionotropic, NMDA 2B (Rattus norvegicus) (UniProt Q00960); assay: Agonist activity at rat GluN2B expressed in Xenopus laevis oocytes assessed as effect on current response at holding potential -60 mV by two-electrode voltage clamp method relative to L-glutamate/glycine; format: cell-based; in short: as §2
[18] = biological target: Glutamate receptor ionotropic, NMDA 2D (Rattus norvegicus) (UniProt Q62645); assay: Positive allosteric modulation of rat GluN2D expressed in Xenopus laevis oocytes assessed as potentiation of L-glutamate/glycine-induced current response at holding potential -60 mV by two-electrode voltage clamp method relative to L-glutamate/glycine; format: cell-based; design: concentration or dose not given beside the values; in short: as §1
[19] = biological target: T1, Ionotropic glutamate receptor NMDA 1/2D; assay: Positive allosteric modulation of rat GluN1/GluN2D expressed in Xenopus laevis oocytes assessed as potentiation of L-glutamate/glycine-induced current response at holding potential -60 mV by two-electrode voltage clamp method; format: cell-based; in short: as §1
[20] = biological target: Glutamate receptor ionotropic, NMDA 2A (Rattus norvegicus) (UniProt Q00959); assay: Positive allosteric modulation of rat GluN2A expressed in Xenopus laevis oocytes assessed as potentiation of L-glutamate/glycine-induced current response at holding potential -60 mV by two-electrode voltage clamp method relative to L-glutamate/glycine; format: cell-based; design: concentration or dose not given beside the values; in short: as §1
[21] = biological target: T3, Glutamate NMDA receptor; Grin1/Grin2a; assay: Positive allosteric modulation of rat GluN1/GluN2A expressed in Xenopus laevis oocytes assessed as potentiation of L-glutamate/glycine-induced current response at holding potential -60 mV by two-electrode voltage clamp method; format: cell-based; in short: as §1
[22] = biological target: T4, Glutamate NMDA receptor; Grin1/Grin2c; assay: Positive allosteric modulation of rat GluN1/GluN2C expressed in Xenopus laevis oocytes assessed as potentiation of L-glutamate/glycine-induced current response at holding potential -60 mV by two-electrode voltage clamp method; format: cell-based; in short: as §1
[23] = biological target: Glutamate receptor ionotropic, NMDA 2C (Rattus norvegicus) (UniProt Q00961); assay: Positive allosteric modulation of rat GluN2C expressed in Xenopus laevis oocytes assessed as potentiation of L-glutamate/glycine-induced current response at holding potential -60 mV by two-electrode voltage clamp method relative to L-glutamate/glycine; format: cell-based; design: concentration or dose not given beside the values; in short: as §1
[24] = biological target: T2, Glutamate NMDA receptor; Grin1/Grin2b; assay: Positive allosteric modulation of rat GluN1/GluN2B expressed in Xenopus laevis oocytes assessed as potentiation of L-glutamate/glycine-induced current response at holding potential -60 mV by two-electrode voltage clamp method; format: cell-based; in short: as §1
[25] = biological target: Glutamate receptor ionotropic, NMDA 2B (Rattus norvegicus) (UniProt Q00960); assay: Positive allosteric modulation of rat GluN2B expressed in Xenopus laevis oocytes assessed as potentiation of L-glutamate/glycine-induced current response at holding potential -60 mV by two-electrode voltage clamp method relative to L-glutamate/glycine; format: cell-based; in short: as §1

Compound | Activity [2] [%] | solubility [3] | Activity [5] [%] | Activity [10] [%] | Activity [11] [%] | Activity [14] | Activity [15] | Activity [16] | Activity [17] | Activity [18] [%] | EC50 [19] [µM] | Activity [20] [%] | EC50 [21] [µM] | EC50 [22] [µM] | Activity [23] [%] | EC50 [24] [µM] | Activity [25] [%] | also measured
O=C(O)c1cc2cc(/C=C/c3ccc([N+](=O)[O-])cc3)ccc2cc1O | 47.4 | Soluble | 34.4 | 53.2 | 43.3 |  |  |  |  |  |  |  |  |  |  |  |  | IC50 [1]: 2.9 µM; IC50 [4]: 11.1 µM; Activity [6]: 48.4%; Activity [7]: 55.9%; Activity [8]: 54.1%; IC50 [9]: 5.8 µM; IC50 [12]: 6.5 µM; Activity [13]: 72.3%
O=C(O)c1ccc2cc(C3CC3)ccc2c1 | 97 | Soluble | 94 | 97 | 97 | inactive | inactive | inactive | inactive |  |  |  |  |  |  |  |  | 
O=C(O)c1ccc2cc(CCCC3CCCC3)ccc2c1 | 136 | Soluble | 161 | 175 | 171 | inactive | inactive | inactive | inactive | 65.6 | 34.7 | 38.4 | 7.5 | 22.4 | 105 | 27 | 61.9 | 
CCCCCc1ccc2cc(C(=O)O)ccc2c1 | 131 | Soluble | 110 | 102 | 126 | inactive | inactive | inactive | inactive | 17.3 | 61 | 39 | 26.7 | 113 | 42.7 |  |  | 

More lines, main results first:

Activity [2] [%] | solubility [3] | Activity [5] [%] | Activity [10] [%] | Activity [11] [%] | Activity [14] | Activity [15] | Activity [16] | Activity [17] | Activity [18] [%] | EC50 [19] [µM] | Activity [20] [%] | EC50 [21] [µM] | EC50 [22] [µM] | Activity [23] [%] | EC50 [24] [µM] | Activity [25] [%] | Compound | also measured
104 | Soluble | 110 | 99 | 125 | inactive | inactive | inactive | inactive |  |  |  |  |  |  |  |  | CC(C)CC#Cc1ccc2cc(C(=O)O)ccc2c1 | 
281 | Soluble | 317 | 225 | 337 | inactive | inactive | inactive | inactive | 240 | 30.6 | 277 | 39.4 | 36.2 | 263 | 25 | 192 | CC(C)CCC(C)c1ccc2cc(C(=O)O)ccc2c1 (racemic) | 
